Measurements published in ChEMBL document CHEMBL4196108, “5-Aroylindoles Act as Selective Histone Deacetylase 6 Inhibitors Ameliorating Alzheimer's Disease Phenotypes” (J Med Chem, 2018).
Active and inactive are the calls of the source. The rule behind the calls is not given here.

Key:
[1] = target: T1, Protein deacetylase HDAC6 (Homo sapiens) (UniProt Q9UBN7); experiment: Inhibition of HDAC6 in human SH-SY5Y cells transfected with pCAX FLAG APP and pRK5-EGFP-Tau P301L plasmids assessed as reduction in formed Tau P301L mutant aggregates level at 1 uM after 24 hrs by Western blot analysis; type: cell-based
T1 sequence (whole entry): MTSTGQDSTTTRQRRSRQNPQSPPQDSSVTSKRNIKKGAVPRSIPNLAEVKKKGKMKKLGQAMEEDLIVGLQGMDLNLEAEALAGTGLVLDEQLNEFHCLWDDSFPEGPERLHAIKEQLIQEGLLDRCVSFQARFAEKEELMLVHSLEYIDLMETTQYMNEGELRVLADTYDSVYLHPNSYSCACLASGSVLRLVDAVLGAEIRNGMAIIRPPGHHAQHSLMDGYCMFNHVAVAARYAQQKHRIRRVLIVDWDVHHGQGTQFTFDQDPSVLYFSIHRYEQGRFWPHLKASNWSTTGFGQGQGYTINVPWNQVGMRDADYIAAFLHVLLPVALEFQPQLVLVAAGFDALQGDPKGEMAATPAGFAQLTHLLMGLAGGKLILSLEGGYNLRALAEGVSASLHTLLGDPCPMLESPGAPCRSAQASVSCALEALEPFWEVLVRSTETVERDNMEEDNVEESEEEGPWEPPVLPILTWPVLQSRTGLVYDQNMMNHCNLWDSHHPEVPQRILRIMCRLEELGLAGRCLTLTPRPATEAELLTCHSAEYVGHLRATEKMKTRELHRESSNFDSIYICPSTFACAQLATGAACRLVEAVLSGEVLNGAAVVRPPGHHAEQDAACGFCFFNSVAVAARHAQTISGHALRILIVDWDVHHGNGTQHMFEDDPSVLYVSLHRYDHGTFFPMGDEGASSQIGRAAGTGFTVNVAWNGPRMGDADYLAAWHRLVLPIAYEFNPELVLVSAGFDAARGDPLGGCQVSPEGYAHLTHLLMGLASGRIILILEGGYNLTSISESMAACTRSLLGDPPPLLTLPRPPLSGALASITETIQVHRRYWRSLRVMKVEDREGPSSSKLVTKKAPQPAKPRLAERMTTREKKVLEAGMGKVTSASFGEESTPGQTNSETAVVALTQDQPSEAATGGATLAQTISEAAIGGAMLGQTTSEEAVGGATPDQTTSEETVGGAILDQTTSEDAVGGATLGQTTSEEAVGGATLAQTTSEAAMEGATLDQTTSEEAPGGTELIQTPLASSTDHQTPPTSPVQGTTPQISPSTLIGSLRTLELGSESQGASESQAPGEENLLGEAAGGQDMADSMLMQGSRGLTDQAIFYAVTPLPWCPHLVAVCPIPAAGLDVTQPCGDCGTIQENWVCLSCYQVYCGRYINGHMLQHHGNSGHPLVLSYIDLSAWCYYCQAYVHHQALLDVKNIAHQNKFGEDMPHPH
Outline: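 Cotransfected SH-SY5Y cells (1 × 10^7) treated 24 h at 1 µM, lysed in sucrose/HEPES pH 7.2 buffer; 190,000 g supernatant = cytosol. Pellet treated with 5 µM nocodazole, re-spun; residual pellet extracted with sodium carbonate pH 11.5 and washed in 1% SDS to give aggregate fraction. Equal protein by SDS-PAGE immunoblot.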

[2] = Plasma concentration in Sprague-Dawley rat at 50 mg/kg, po after 3 hrs by HPLC-MS/MS analysis; type: ADME, organism-based
Rattus norvegicus = experiment: Reversal of scopolamine-induced spatial memory impairment in Wistar rat assessed as decrease in transfer latency time at 25 mg/kg, po administered once daily for 1 week followed by scopolamine challenge 90 mins prior to test by elevated plus maze test; type: functional, organism-based
Outline: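 Male Wistar rats, 7 weeks old, dosed orally at 25 mg/kg in 1% carboxymethyl cellulose/0.5% Tween 80 once daily. Scopolamine 1 mg/kg i.p. 90 min before test trial (controls excluded). Morris water maze (hidden platform escape latency), elevated plus maze (started at open-arm end, time to closed arm), then CA1 phospho-tau Ser396/Ser404 immunohistochemistry.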

SH-SY5Y = experiment: Inhibition of APP levels in human SH-SY5Y cells transfected with pCAX FLAG APP and pRK5-EGFP-Tau P301L plasmids at 1 uM after 24 hrs by Western blot analysis; type: functional, cell-based
Outline: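 SH-SY5Y or Neuro-2a cells cotransfected 24 h with pCAX APP695 and pRK5-EGFP-Tau P301L, then treated 24 h at 1 µM. 20 µg lysate protein immunoblotted for APP and phospho-tau Ser396/Ser404. Mean ± STD of three independent experiments; Student's t-test.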

[3] = target: T1, Protein deacetylase HDAC6 (Homo sapiens); experiment: Inhibition of HDAC6 in human SH-SY5Y cells transfected with pCAX FLAG APP and pRK5-EGFP-Tau P301L plasmids assessed as increase in HSP70 protein expression at 1 uM after 24 hrs by Western blot analysis; type: cell-based
Outline: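 SH-SY5Y and Neuro-2a cells cotransfected 24 h with APP695/Tau P301L plasmids, treated 24 h at 1 µM (ACY-1215 reference). 30 µg lysate immunoprecipitated overnight at 4 °C with anti-HDAC6 or anti-acetyl-lysine antibodies plus protein A/G beads, run on 8% SDS-PAGE, probed for Hsp90; Hsp70 by immunoblot. Three independent experiments.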

[4] = Plasma concentration in Sprague-Dawley rat at 50 mg/kg, po after 1 hr by HPLC-MS/MS analysis; type: ADME, organism-based

Compound: COc1ccc(C(=O)c2ccc3c(ccn3Cc3ccc(C(=O)NO)cc3)c2)cc1
- inhibition [1]: Active
- concentration at 3 h [2]: 7.3 ng/mL
- Activity (Rattus norvegicus): Active
- inhibition (SH-SY5Y): Active
- inhibition [3]: Active
- concentration at 1 h [4]: 8.5 ng/mL
